Assay results reported in ChEMBL document CHEMBL3085642, “Synthesis and evaluation of novel 4-nitropyrrole-based 1,3,4-oxadiazole derivatives as antimicrobial and anti-tubercular agents” (Eur J Med Chem, 2013).
Values after ≈ are worked out from the molar mass of the structure shown.

Key:
Escherichia coli [1] = assay: Antibacterial activity against Escherichia coli ATCC 25922 by two fold broth dilution method; assay type: functional
Candida albicans [2] = assay: Ratio of ampotericin-B MIC to compound MIC against Candida albicans; assay type: functional
Staphylococcus aureus [3] = assay: Antibacterial activity against methicillin-susceptible Staphylococcus aureus ATCC 35556 by broth dilution method; assay type: functional
Vero = assay: Cytotoxicity against african green monkey Vero cells after 72 hrs by MTT assay; assay type: cell-based; conditions: Chlorocebus sabaeus
Procedure, shortened: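 Vero cells were exposed to compounds for 72 h. Viability was measured by cellular conversion of MTT into formazan (non-radioactive proliferation assay), and the cytotoxic concentration was reported as IC50.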

Staphylococcus aureus [4] = assay: Ratio of ciprofloxacin MIC to compound MIC against Staphylococcus aureus ATCC 25923; assay type: functional
Staphylococcus aureus [5] = assay: Antibacterial activity against Staphylococcus aureus ATCC 25923 by two fold broth dilution method; assay type: functional
[6] = tested on: Mycobacterium tuberculosis; assay: Antitubercular activity against Mycobacterium tuberculosis H37Rv after 7 days by resazurin microtitre assay; assay type: functional; conditions: 168 h
Klebsiella pneumoniae = assay: Antibacterial activity against Klebsiella pneumoniae by two fold broth dilution method; assay type: functional
Bacillus spizizenii [7] = assay: Ratio of ciprofloxacin MIC to compound MIC against Bacillus subtilis ATCC 6633; assay type: functional
Candida albicans [8] = assay: Antifungal activity against Candida albicans after 48 hrs by two fold agar dilution method; assay type: functional
Procedure, shortened: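 Two-fold serial dilutions in DMSO were tested against C. albicans by agar dilution. Cultures were incubated for 48 h at 35 °C and growth was monitored. MIC was taken as the lowest concentration (highest dilution) that arrested fungal growth.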

Bacillus spizizenii [9] = assay: Antibacterial activity against Bacillus subtilis ATCC 6633 by two fold broth dilution method; assay type: functional
Staphylococcus aureus [10] = assay: Antibacterial activity against methicillin-resistant Staphylococcus aureus ATCC 43866 by broth dilution method; assay type: functional
Escherichia coli [11] = assay: Ratio of ciprofloxacin MIC to compound MIC against Escherichia coli ATCC 25922; assay type: functional
Staphylococcus aureus [12] = assay: Ratio of ciprofloxacin MIC to compound MIC against methicillin-susceptible Staphylococcus aureus ATCC 35556; assay type: functional
Staphylococcus aureus [13] = assay: Ratio of ciprofloxacin MIC to compound MIC against methicillin-resistant Staphylococcus aureus ATCC 43866; assay type: functional

Compound	MIC (Escherichia coli [1]) [µg/mL]	Ratio (Candida albicans [2])	MIC (Staphylococcus aureus [3]) [µg/mL]	IC50 (Vero) [µM]	Ratio (Staphylococcus aureus [4])	MIC (Staphylococcus aureus [5]) [µg/mL]	MIC [6] [µg/mL]	MIC (Klebsiella pneumoniae) [µg/mL]	Ratio (Bacillus spizizenii [7])	MIC (Candida albicans [8]) [µg/mL]	MIC (Bacillus spizizenii [9]) [µg/mL]	MIC (Staphylococcus aureus [10]) [µg/mL]	Ratio (Escherichia coli [11])	Ratio (Staphylococcus aureus [12])	Ratio (Staphylococcus aureus [13])
Cn1cc([N+](=O)[O-])cc1-c1nnc(Cc2ccccc2F)o1	1.56 (≈ 5.16 µM)	2	1.56 (≈ 5.16 µM)	245	2	0.78 (≈ 2.58 µM)	8.6 (≈ 28.5 µM)	12.5 (≈ 41.4 µM)	2	1.56 (≈ 5.16 µM)	0.78 (≈ 2.58 µM)	1.56 (≈ 5.16 µM)	–	–	–
O=[N+]([O-])c1c[nH]c(-c2nnc(-c3cc(-c4ccccc4)nc4ccc(Cl)cc34)o2)c1	0.78 (≈ 1.87 µM)	–	1.56 (≈ 3.73 µM)	281	–	1.56 (≈ 3.73 µM)	97.2 (≈ 233 µM)	25 (≈ 59.8 µM)	–	1.56 (≈ 3.73 µM)	3.12 (≈ 7.48 µM)	3.12 (≈ 7.48 µM)	2	–	–
Cn1cc([N+](=O)[O-])cc1-c1nnc(-c2cc(-c3ccccc3)nc3ccc(Cl)cc23)o1	0.39 (≈ 0.903 µM)	3	0.39 (≈ 0.903 µM)	328	3	0.39 (≈ 0.903 µM)	–	12.5 (≈ 28.9 µM)	–	0.78 (≈ 1.81 µM)	1.56 (≈ 3.61 µM)	1.56 (≈ 3.61 µM)	3	–	–
Cn1cc([N+](=O)[O-])cc1-c1nnc(-c2ccccc2Br)o1	1.56 (≈ 4.47 µM)	2	0.39 (≈ 1.12 µM)	303	2	0.78 (≈ 2.23 µM)	12.8 (≈ 36.7 µM)	12.5 (≈ 35.8 µM)	2	1.56 (≈ 4.47 µM)	0.78 (≈ 2.23 µM)	1.56 (≈ 4.47 µM)	–	2	–
Cn1cc([N+](=O)[O-])cc1-c1nnc(-c2ccc(Cl)cc2Cl)o1	1.56 (≈ 4.6 µM)	2	0.39 (≈ 1.15 µM)	387	3	0.39 (≈ 1.15 µM)	18.4 (≈ 54.3 µM)	12.5 (≈ 36.9 µM)	2	1.56 (≈ 4.6 µM)	0.78 (≈ 2.3 µM)	0.78 (≈ 2.3 µM)	–	2	2
O=[N+]([O-])c1c[nH]c(-c2nnc(-c3ccc[nH]3)o2)c1	0.78 (≈ 3.18 µM)	–	1.56 (≈ 6.36 µM)	226	2	0.78 (≈ 3.18 µM)	15.7 (≈ 64 µM)	12.5 (≈ 51 µM)	–	1.56 (≈ 6.36 µM)	1.56 (≈ 6.36 µM)	1.56 (≈ 6.36 µM)	2	–	–
Cn1cc([N+](=O)[O-])cc1-c1nnc(-c2ccc[nH]2)o1	1.56 (≈ 6.02 µM)	3	0.39 (≈ 1.5 µM)	208	3	0.39 (≈ 1.5 µM)	29.3 (≈ 113 µM)	12.5 (≈ 48.2 µM)	2	0.78 (≈ 3.01 µM)	0.78 (≈ 3.01 µM)	0.78 (≈ 3.01 µM)	–	2	2
